Experimental data from ChEMBL document CHEMBL3608210, “LC-MS- and (1)H NMR Spectroscopy-Guided Identification of Antifungal Diterpenoids from Sagittaria latifolia” (J Nat Prod, 2015).
Converted amounts (≈) assume the structure as drawn. The source made the active and inactive calls. No cut-off for these calls is given here.

How the values were obtained:
Vero = test: Cytotoxicity against african green monkey Vero cells assessed as reduction in cell viability incubated for 48 hrs by neutral red based assay; conditions: Chlorocebus sabaeus
Method in brief: (§1)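 Vero (African green monkey kidney […]) and LLC-PK1 (pig kidney epithelial) cells were obtained from ATCC. Cytotoxicity was read by neutral red uptake, with doxorubicin as the positive control. IC50 was taken as the concentration giving 50% growth inhibition of the mammalian cells.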

LLC-PK1 = test: Cytotoxicity against pig LLC-PK1 cells assessed as reduction in cell viability incubated for 48 hrs by neutral red based assay; conditions: Sus scrofa, LLC-PK1, 48 h; method in brief: as §1
[1] = system: Cryptococcus bacillisporus; test: Antifungal activity against Cryptococcus gattii ATCC 32609 assessed as inhibition of microbial growth incubated for 72 hrs at 30 degC by modified CLSI protocol based method; type: functional, organism-based; conditions: ATCC 32609, 72 h
Method in brief: (§2)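 Strains were obtained from ATCC, and amphotericin B served as the positive control. IC50 was the concentration giving 50% growth inhibition of fungal cells. MIC was the lowest concentration allowing no detectable growth. The highest concentration tested was 20 μg/mL.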

Cryptococcus neoformans [2] = test: Antifungal activity against Cryptococcus neoformans ATCC 90113 assessed as inhibition of microbial growth incubated for 72 hrs at 30 degC by modified CLSI protocol based method; type: functional, organism-based; conditions: ATCC 90113, 72 h; method in brief: as §2
Cryptococcus neoformans [3] = test: Antifungal activity against Cryptococcus neoformans ATCC 90113 assessed as inhibition of microbial growth at 20 ug/ml incubated for 72 hrs at 30 degC by modified CLSI protocol based method; type: functional, organism-based; method in brief: as §2

| SMILES | IC50 (Vero) | IC50 (LLC-PK1) | IC50 [1] | MIC [1] | IC50 (Cryptococcus neoformans [2]) | MIC (Cryptococcus neoformans [2]) | growth inhibition (GI) (Cryptococcus neoformans [3]) |
| --- | --- | --- | --- | --- | --- | --- | --- |
| COc1cccc2c1C(=O)c1c(O)c3c(c(O)c1C2=O)C[C@@](O)(C(=O)CO)C[C@@H]3O[C@H]1C[C@H](N)[C@H](O)[C@H](C)O1 [DOXORUBICIN] | 5.4 µg/mL (≈ 9.94 µM) | 0.4 µg/mL (≈ 0.736 µM) | – | – | – | – | – |
| C=C[C@@]1(C)CC[C@H]2C(=CC[C@H]3[C@@](C)(CO)CCC[C@]23C)C1 | 37.5 µg/mL (≈ 130 µM) | 42.5 µg/mL (≈ 147 µM) | 6.8 µg/mL | 20 µg/mL | 9.2 µg/mL | > 20 µg/mL | – |
| C=C[C@@]1(C)CC[C@H]2C(=CC[C@H]3[C@@](C)(CO[C@@H]4O[C@@H](COC(C)=O)[C@H](O)[C@H]4O)CCC[C@]23C)C1 | – | – | – | – | – | – | inactive |
| C[C@@H]1[C@H](O)[C@@H](C)/C=C/C=C/C=C/C=C/C=C/C=C/C=C/[C@H](O[C@@H]2O[C@H](C)[C@@H](O)[C@H](N)[C@@H]2O)C[C@@H]2O[C@](O)(C[C@@H](O)C[C@@H](O)[C@H](O)CC[C@@H](O)C[C@@H](O)CC(=O)O[C@H]1C)C[C@H](O)[C@H]2C(=O)O [AMPHOTERICIN B] | – | – | 0.1 µg/mL | 0.3 µg/mL | – | 0.7 µg/mL | – |
| C=C[C@@]1(C)CC[C@H]2C(=CC[C@H]3[C@@](C)(CO[C@@H]4O[C@@H](CO)[C@H](O)[C@H]4O)CCC[C@]23C)C1 | 30 µg/mL (≈ 71.3 µM) | 21.5 µg/mL (≈ 51.1 µM) | 1.8 µg/mL | 20 µg/mL | 3.7 µg/mL | > 20 µg/mL | – |
